The term GI50 denotes the concentration at which growth is held to half of that of the control.

The results in this text go back to ChEMBL document CHEMBL1145941, “Design, synthesis, and biological evaluation of indenoisoquinoline topoisomerase I inhibitors featuring polyamine side chains on the lactam nitrogen” (2003).

Molecules are shown by their SMILES.

The subject of experiment [1] is SF-539. Nature of the experiment: Cytotoxicity against human CNSSF-539 cancer cell lines. The experiment is classed as functional.
For experiment [2], the system named is DU-145. The experiment is described as follows: Cytotoxicity against human prostate DU-145 cancer cell lines. Type of experiment: functional.
For experiment [3], the system named is UACC-62. The experiment is described as follows: Cytotoxicity against human melanoma UACC-62 cancer cell lines. The experiment is classed as functional.
Experiment [4] has as its system HCT-116. The experiment is described as follows: Cytotoxicity against human colon HCT116 cancer cell lines. Type of experiment: functional.
For experiment [5], the system named is HOP-62. Nature of the experiment: Cytotoxicity was determined in human lung HOP-62 cancer cell lines. Type of experiment: functional.
The subject of experiment [6] is MDA-MB-435. Nature of the experiment: Cytotoxicity against human breast […] cancer cell lines. The experiment is classed as functional.
Experiment [7] has as its system OVCAR-3. The experiment is described as follows: Cytotoxicity against human ovarian OVCAR-3 cancer cell lines. The experiment is classed as functional.
Experiment [8] deals with SN12C. Nature of the experiment: Cytotoxicity against human renal SN12C cancer cell lines. Type of experiment: functional.
For experiment [9], the system named is Panel (Carcinoma cell lines). The experiment is described as follows: Mean graph midpoint for growth inhibition of all human cancer cell lines. The experiment is classed as functional. Set-up: unit: µM. The method, boiled down:
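Mean graph midpoint from the NCI screen, about 55 human cancer cell lines, test range 10^-8 to 10^-4 M. Computed as the average GI50 across all lines tested, with GI50 values below or above the range set to 10^-8 M or 10^-4 M.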

In experiment [10] the target is T1, DNA topoisomerase 1 (Homo sapiens) (UniProt P11387).
T1 sequence (whole entry): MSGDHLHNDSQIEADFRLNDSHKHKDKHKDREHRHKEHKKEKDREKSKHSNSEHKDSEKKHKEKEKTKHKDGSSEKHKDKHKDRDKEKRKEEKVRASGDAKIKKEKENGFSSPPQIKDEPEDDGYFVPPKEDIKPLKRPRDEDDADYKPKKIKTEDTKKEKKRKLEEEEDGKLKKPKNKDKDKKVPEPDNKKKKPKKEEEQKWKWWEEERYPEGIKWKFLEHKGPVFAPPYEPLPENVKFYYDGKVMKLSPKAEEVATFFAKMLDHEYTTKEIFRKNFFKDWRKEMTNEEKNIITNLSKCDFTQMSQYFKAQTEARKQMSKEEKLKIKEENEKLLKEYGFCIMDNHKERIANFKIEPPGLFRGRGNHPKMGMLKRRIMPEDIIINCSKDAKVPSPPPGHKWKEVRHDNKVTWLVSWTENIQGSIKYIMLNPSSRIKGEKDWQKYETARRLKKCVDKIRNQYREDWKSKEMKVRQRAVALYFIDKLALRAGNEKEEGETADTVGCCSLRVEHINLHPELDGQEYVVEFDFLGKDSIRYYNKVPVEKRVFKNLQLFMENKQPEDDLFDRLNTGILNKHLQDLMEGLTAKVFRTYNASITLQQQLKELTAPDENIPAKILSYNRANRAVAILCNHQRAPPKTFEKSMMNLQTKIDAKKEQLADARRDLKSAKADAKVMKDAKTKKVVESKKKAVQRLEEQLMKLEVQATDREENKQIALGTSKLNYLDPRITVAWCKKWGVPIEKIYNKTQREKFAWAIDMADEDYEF
Nature of the experiment: Compound was tested for its inhibitory activity against DNA topoisomerase I; No activity.

Experiment [11] concerns the target T1, DNA topoisomerase 1 (Homo sapiens). Nature of the experiment: Inhibitory activity against DNA topoisomerase I; greater activity than the parent compound 1.

Consider `COc1cc2c3c(n(CCCN(CCO)CCO)c(=O)c2cc1OC)-c1cc2c(cc1C3=O)OCO2.Cl`, for which the GI50 is < 0.01 µM in experiment [1]; < 0.01 µM in [2]; < 0.01 µM in experiment [3]; < 0.01 µM in [4]; < 0.01 µM in experiment [5]; 0.08 µM in [6]. The GI50 is 0.13 µM in [7] and < 0.01 µM in experiment [8]. The MGM in [9] turned out to be 0.07.

For `COc1cc2c3c(n(CCCNCCCNCCCNCCCN)c(=O)c2cc1OC)-c1cc2c(cc1C3=O)OCO2.Cl.Cl.Cl.Cl`, the GI50 in experiment [2] is 1.4 µM; in experiment [3], 1.7 µM; in experiment [4], 1.5 µM; in experiment [5], 3 µM; in experiment [6], 1.4 µM; in [7] it was 1.6 µM. Moreover, the GI50 in experiment [8] was found to be 1.6 µM. Also, the Activity result in [10] was “No activity”. The same molecule came in with an MGM in [9] of 2.

With `COc1cc2c3c(n(CCN(C)C)c(=O)c2cc1OC)-c1cc2c(cc1C3=O)OCO2.O=CO`, the GI50 in [1] is 0.9 µM; in experiment [2], 1.9 µM; in experiment [3], 1.2 µM; in [4], 0.66 µM; in experiment [5] it was 1.1 µM; in experiment [6], 6.1 µM. The GI50 in experiment [7] was determined as 10 µM; in experiment [8], 4.4 µM. The same molecule had an MGM in experiment [9] of 3.1.

For `COc1cc2c3c(n(CCCNCCCNCCN)c(=O)c2cc1OC)-c1cc2c(cc1C3=O)OCO2.Cl.Cl.Cl`, the GI50 worked out at 38 µM in experiment [1]; 52 µM in experiment [2]; 37 µM in experiment [3]; 23 µM in experiment [4]; 38 µM in [6]; 20 µM in experiment [7]. The same molecule displayed a concentration for 50% growth inhibition (GI50) in [8] of 20 µM. In experiment [11], the Activity entry is “greater activity than compound 1”. In experiment [9], this molecule gave an MGM of 41.

Consider `COc1cc2c3c(n(CCCNCCNCCCN)c(=O)c2cc1OC)-c1cc2c(cc1C3=O)OCO2.Cl.Cl.Cl`, for which the GI50 in [1] was 8.6 µM; in [2], 4.6 µM; in experiment [3] it was 1.9 µM; in experiment [4] it was 1.3 µM; in experiment [5] it was 2.9 µM; in experiment [6] it was 3.4 µM. Moreover, the figures for the GI50 in [7] and in experiment [8] were 8.1 µM and 1.7 µM, respectively. The MGM in experiment [9] was determined as 3.

With `COc1cc2c3c(n(CCCNCC(OC)OC)c(=O)c2cc1OC)-c1cc2c(cc1C3=O)OCO2`, the GI50 in experiment [1] stood at 6.7 µM; in experiment [2], 0.54 µM; in experiment [3] it was 2.86 µM; in [4], 0.18 µM; in experiment [5], 0.45 µM; in experiment [6], 10.8 µM. In addition, the concentration for 50% growth inhibition (GI50) in [7] worked out at 6.9 µM. In experiment [11], the Activity entry was “greater activity than compound 1”. The molecule also returned an MGM in experiment [9] of 2.1.

Consider `COc1cc2c3c(n(CCCNCCNCCN)c(=O)c2cc1OC)-c1cc2c(cc1C3=O)OCO2.Cl.Cl.Cl`, for which the GI50 in experiment [1] was determined as 0.55 µM; in experiment [2], 1.2 µM; in experiment [3] it was 2.6 µM; in experiment [4], 0.9 µM; in experiment [5], 2.8 µM; in experiment [6], 2.7 µM. The GI50 in experiment [7] is 1.7 µM; in [8], 2.5 µM. Further, the Activity result in [11] is “greater activity than compound 1”. Besides, the MGM in experiment [9] was 2.4.

For `COc1cc2c3c(n(CCN)c(=O)c2cc1OC)-c1cc2c(cc1C3=O)OCO2.Cl`, the GI50 in experiment [1] worked out at 1.3 µM; in experiment [2], 0.4 µM; in experiment [3], 0.14 µM; in experiment [4] it was 0.068 µM; in experiment [5], 0.58 µM; in experiment [7], 0.86 µM. In experiment [8], this molecule yielded a GI50 of 0.36 µM. Further, the Activity entry in experiment [11] is recorded as “greater activity than compound 1”. In experiment [9], this molecule displayed an MGM of 0.34.

As for `COc1cc2c3c(n(CCCN(C)C)c(=O)c2cc1OC)-c1cc2c(cc1C3=O)OCO2`, the GI50 was 0.19 µM in experiment [1]; 0.14 µM in experiment [2]; 0.54 µM in experiment [3]; 0.12 µM in experiment [4]; 0.018 µM in experiment [5]; 0.65 µM in [6]. The results for the GI50 in experiment [7] and in experiment [8] were 1.4 µM and 0.9 µM, respectively. The Activity result in experiment [11] is reported as “greater activity than compound 1”. The molecule further gave an MGM in experiment [9] of 0.35.

In the case of `COc1cc2c3c(n(CCCNCCN)c(=O)c2cc1OC)-c1cc2c(cc1C3=O)OCO2.Cl.Cl`, the GI50 was 0.43 µM in experiment [1]; 0.72 µM in [2]; 0.65 µM in experiment [3]; 0.56 µM in [4]; 0.38 µM in experiment [5]; 1.6 µM in experiment [6]. In addition, the GI50 is 0.7 µM in [7] and 0.37 µM in experiment [8]. Moreover, the Activity result in [11] is “greater activity than compound 1”. This molecule also showed an MGM in [9] of 0.88.

With `COc1cc2c3c(n(CCCNCCCN)c(=O)c2cc1OC)-c1cc2c(cc1C3=O)OCO2`, the GI50 in [1] stood at 1.2 µM; in experiment [2], 3.1 µM; in experiment [3], 3.4 µM; in experiment [4], 1.3 µM; in [5], 1.6 µM; in experiment [6] it was 2.5 µM. In addition, the GI50 was 3.1 µM in experiment [7] and 2.3 µM in experiment [8]. Also, in [11], the Activity result is recorded as “greater activity than compound 1”. Also, in experiment [9], the MGM is 3.2.

Take `C[C@@]1(O)C(=O)OCc2c1cc1n(c2=O)Cc2cc3ccccc3nc2-1`: the GI50 in experiment [1] was < 0.01 µM; in experiment [2], < 0.01 µM; in [3] it was < 0.01 µM; in experiment [4], 0.03 µM; in experiment [5], < 0.01 µM; in experiment [6] it was 0.04 µM. Further, the GI50 in experiment [7] came to 0.22 µM; in experiment [8] it was 0.02 µM. Further, the Activity entry in experiment [11] is “greater activity than compound 1”. The MGM in [9] worked out at 0.04.

Regarding `COc1cc2c3c(n(C)c(=O)c2cc1OC)-c1cc2c(cc1C3=O)OCO2`, the GI50 in [1] was 41 µM; in experiment [2], 37 µM; in experiment [3], 4.2 µM; in experiment [4] it was 35 µM; in experiment [5], 1.3 µM; in [6] it was 96 µM. In addition, the GI50 in experiment [8] amounted to 68 µM. The molecule also came in with an MGM in experiment [9] of 20.

As for `COc1cc2c3c(n(CCCNCCCNCCCN)c(=O)c2cc1OC)-c1cc2c(cc1C3=O)OCO2.Cl.Cl.Cl`, the GI50 was > 100 µM in [1]; > 100 µM in experiment [2]; 44 µM in experiment [3]; 43 µM in [4]; 68 µM in experiment [6]; 0.88 µM in experiment [7]. Moreover, the GI50 in experiment [8] worked out at 33 µM. The molecule further registered an MGM in experiment [9] of 59.

In the case of `COc1cc2c3c(n(CCCOC(=O)C(F)(F)F)c(=O)c2cc1OC)-c1cc2c(cc1C3=O)OCO2`, the GI50 in [1] was < 0.01 µM; in experiment [2], 0.66 µM; in experiment [3], < 0.01 µM; in experiment [4], 0.018 µM; in experiment [5], < 0.01 µM; in experiment [6], 0.03 µM. Moreover, the GI50 in experiment [7] is 0.07 µM; in experiment [8], < 0.01 µM. Further, the Activity entry in experiment [11] is “greater activity than compound 1”. The same molecule had an MGM in experiment [9] of 0.15.
